The source of these data is PMC4627538 (Journal of Diabetes Investigation, 2015).

Bridge positions count the residues as written; N and C are the ends. Ends that are not written are not given here.

The subject of experiment [1] is maltase glucoamylase (MGAM). Description: Phage ELISA, binding of phage clones to MGAM. On the set-up: species or system rat. Conditions: displayed on phage, judged from ELISA signals, Figure 1. (ELISA stands for enzyme-linked immunosorbent assay.)
Experiment [2] deals with background proteins (BSA and anti-MGAM antibodies). Description: Phage ELISA, binding of phage clones to background. The procedure, abridged:
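Wells coated overnight at 4°C with anti-MGAM antibodies (5 µg/mL) in PBS, blocked 90 min at room temperature with 2% BSA/PBS, with no MGAM added. 5×10^9 pfu of each phage clone in 0.05% PBST incubated 60 min, then washed five times with 0.1% PBST. Bound phage detected with HRP anti-M13 monoclonal antibody and TMB at A450. Triplicates, mean ± SD.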

As to “CTHYGFRGC (disulfide 1-9 (inferred)) [C1]”, in experiment [1], the “affinity towards the target (MGAM), comparison between phage clones” value is “higher affinity towards the target than those obtained with specific elution”. Moreover, the “binding of phage clones to background proteins” value in experiment [2] is reported as “lower background binding”.

Consider “CGHHHRDYC (disulfide 1-9 (inferred)) [C2]”, for which, in experiment [1], the “affinity towards the target (MGAM), comparison between phage clones” value is “higher affinity towards the target than those obtained with specific elution”. The “binding of phage clones to background proteins” value in experiment [2] is reported as “lower background binding”.
